# Results reported in the array DNA melting data of Ke et al. (doi:10.1101/2024.01.08.574731).
# Experiments:
# [1] = melting temperature; fluorescence melt of hairpins on a sequencing array, two-state fit, raised by 9.35 °C to match UV melts; settings: sodium 0.088 M
# How it was run: (§1)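 To match UV melts, fitted temperatures were raised by 9.35 °C. These fits were bootstrapped two-state models that gave melting temperature and folding enthalpy, combined by inverse variance over four replicates. The input was normalised Cy3 fluorescence of library hairpins with annealed Cy3 and quencher oligos on a sequenced MiSeq flow cell, imaged in 50 mM Na-HEPES pH 8.0, 25 mM NaCl in 2.5 °C steps up to 60 °C.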
# [2] = folding enthalpy; higher = less favourable; fluorescence melt of hairpins on a sequencing array, two-state fit; settings: sodium 0.088 M
# How it was run: as §1
Sequence,Tm [1] [°C],folding enthalpy [2] [kcal/mol]
GCATCCGAAAGGAAATGC ((((((....)))..))),46.1,-25.3
GCTGGAGAAATCCAGC ((((((....)))))),62.9,-35.9
GCTCTTGGAAACGAGAGC (((((.(....).))))),51.2,-30.2
GGAGCCGAAAGGCATTCC ((((((....)))..))),33.1,-10.3
GCAGCTCGAAAGAGTGC (((.(((....)))))),51.4,-30
GGGTTGCGAAAGCACCC (((.(((....)))))),62.9,-23.7
GTGGTTGGAAACAACCAC (((((((....))))))),65.7,-44.5
GGCTCTTCGAAAGAAGCC (((..(((....)))))),37.6,-16.3
GTAGCTGGAAACAGTTAC (((.(((....))).))),42.8,-32.8
GATCGTGACACGATC ((((((...)))))),59.9,-40.4
GTCTTACGAAAGTATGAC (((.(((....))).))),48.3,-30.9
GCATATCGAAAGATGTGC (((.(((....))).))),55.4,-36.5
GATCCGTGTCGGATC ((((((...)))))),60.5,-34.4
GAGGGTGGAAACACTCTC (((.(((....))).))),52.3,-29.9
GTAACTCGAAAGAGCTAC (((.(((....))).))),41.9,-29.2
GTACTCGAAAGAGACTAC ((((((....)))..))),33.6,-14.5
GGAGCCGGAAACGGCTTC (.(((((....))))).),60.8,-15
GGCACCGAAAGGTCGCC ((((((....))).))),59.4,-35.6
GACATGGGAAACCGTGTC ((((.((....)).)))),52.1,-30.9
GGCATGCGAAAGCAAGCC (((.(((....))).))),65.4,-27.8
GGATATACGAAAGTATCC (((..(((....)))))),36,-16.9
GGCGATGCGAAAGCAGCC (((..(((....)))))),58.5,-19.5
GTAACCGAAAGGTATAC ((((((....))).))),35.2,-14.9

Sequence,Tm [1] [°C],folding enthalpy [2] [kcal/mol]
GAATGCGAAAGCATGTTC ((((((....)))..))),42.6,-11.2
GATCTTCATAAAGATC ((((((....)))))),43.5,-35.6
GTATCTCGAAAGAGGTAC (((.(((....))).))),48.7,-34.4
CTCAGGAAACTGAG (((((....))))),46.3,-22.6
GATCTAGGTCTAGATC ((((((....)))))),46.2,-37.1
GTTCGACGAAAGTCCAAC (((.(((....))).))),34.5,-19.8
GTCGATGGAAACATCAAC ((.((((....)))).)),34.7,-17.6
GGATCCGAAAGGACTCC ((((((....))).))),47.4,-23.9
GATCGTCTGGACGATC ((((((....)))))),57.5,-42.6
GTGTTCGAAAGAAGGCAC ((((((....)))..))),28.6,-22
GTTTGGCGAAAGCCTAAC (((.(((....))).))),51,-21.8
GAACGACGAAAGTCTTC (((.(((....)))))),34.8,-15.3
GATCCTATGCAGGATC ((((((....)))))),53,-35.2
GCTTCACGAAAGTGTAGC (((.(((....))).))),53.8,-30.2
GATCATGGACATGATC ((((((....)))))),54.3,-40.7
GCGCAGACGAAAGTCCGC (((..(((....)))))),52.4,-25
GCTACCGAAAGGTCGAGC ((((((....)))..))),37,-16.3
GTGTAGGGAAACTTACAC (((((.(....).))))),42,-21.3
GATCAACATTTGATC ((((((...)))))),38.2,-31.1
GGGCACGAAAGTGGGCCC ((((((....)))..))),58.4,-31.8
CGCGACGGAAACGTGGCG (((.(((....))).))),56.9,-49
GAGAGTGGAAACATTCTC ((((.((....)).)))),38.5,-32.6
GGAAACGAAAGTTTCTCC ((((((....)))..))),45.9,-13.8
